This is an account of results in ChEMBL document CHEMBL4725466, “Discovery and SAR of Novel Disubstituted Quinazolines as Dual PI3Kalpha/mTOR Inhibitors Targeting Breast Cancer” (ACS Med Chem Lett, 2020).

In general, IC50 refers to the point on the concentration scale where inhibition reaches its midpoint. One may read the half-life as the time needed for the level to fall by half in the phase considered. Low readings indicate fast loss, high ones slow loss.

The nature of data set [1]: Kinetic aqueous solubility of compound in 2% DMSO/Phosphate buffer saline incubated for 90 mins under shaking condition by. The conditions noted are these: 2% DMSO/phosphate buffered saline, read-out: Kinetic_solubility. The class given is physicochemical. The procedure, abridged: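 Maximum kinetic aqueous solubility measured in 2% DMSO/phosphate-buffered saline, pH 7.4.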

Another data set deals with MDA-MB-468. The experiment in a line: Antiproliferative activity against human MDA-MB-468 cells assessed as cell viability at 10 uM after 48 hrs by celltiter-glo 2D luminescent assay relative to control. It is filed as functional. To be noted: read-out: Activity. The procedure, abridged: (§1)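 2D CellTiter-Glo luminescent viability screen, single 10 μM compound concentration, in MDA-MB-468, MDA-MB-231 and MCF7 breast cancer cells and in normal human dermal fibroblasts; output reported as percent of viable cells.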
On the technique in general: ATP-based viability assays read luminescence as a measure of living cells.

Data set [2] has as its system MCF7. The experiment in a line: Antiproliferative activity against human MCF7 cells assessed as cell viability at 10 uM after 48 hrs by celltiter-glo 2D luminescent assay relative to control. It is filed as functional. The conditions noted are these: read-out: Activity. The procedure, abridged:
as §1

Data set [3] is described as follows: Cytotoxicity against human primary fibroblasts assessed as cell viability at 10 uM after 48 hrs by celltiter-glo 2D luminescent assay relative to control. The class given is cell-based, Fibroblast. The conditions noted are these: read-out: Activity. The procedure, abridged:
as §1

Data set [4] concerns the target PI3-kinase p110-alpha/p85-alpha (Homo sapiens, UniProt P42336). The experiment in a line: Inhibition of human PI3K p110alpha/p85alpha using PIP2 as substrate incubated for 10 mins followed by ATP addition and measured after 30 mins in presence of 10 uM ATP by HTRF assay. It is filed as protein-complex assay.
Data set [5] is described as follows: Half life in CD1 mouse liver microsomes at 1 uM incubated for 60 mins under shaking condition by LC-MS/MS analysis. It is filed as ADME, Microsome. The procedure, abridged: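 Metabolic stability in mouse liver microsomes with test compound at 1 μM; result expressed as t1/2 (min).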
The next data set deals with MDA-MB-231. The experiment in a line: Antiproliferative activity against human MDA-MB-231 cells assessed as cell viability at 10 uM after 48 hrs by celltiter-glo 2D luminescent assay relative to control. The class given is functional. To be noted: read-out: Activity. The essentials: as §1
For data set [6], the target named is PI3-kinase p110-alpha/p85-alpha (Homo sapiens) (UniProt P27986+P42336). The experiment in a line: Inhibition of human PI3K p110alpha/p85alpha at 10 uM using PIP2 as substrate incubated for 10 mins followed by ATP addition and measured after 30 mins in presence of 10 uM ATP by HTRF assay. It is filed as protein-complex assay.
Data set [7] deals with Serine/threonine-protein kinase mTOR (Homo sapiens, UniProt P42345). The experiment in a line: Inhibition of human mTOR at 10 uM using 4EBP1 as substrate after 120 mins by [gamma-33P]-ATP assay. The essentials:
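Single-point kinase screen by HotSpot radioisotope filter binding assay; compound at 10 μM with 10 μM ATP, reported as percent inhibition of PI3Kα and mTOR.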

For data set [8], the system named is MCF7. The experiment in a line: Antiproliferative activity against human MCF7 cells assessed as reduction in cell viability after 48 hrs by celltiter-glo 3D luminescent assay. The class given is functional, cell-based. To be noted: MCF7, 48 h. The procedure, abridged: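 MCF7 cells grown in 3D culture, viability read by CellTiter-Glo 3D luminescence; dose–response curves run up to 15 μM to derive IC50.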

Values after ≈ are worked out from the molar mass of the structure shown. Active and inactive are the calls of the source.

Chain of PI3-kinase p110-alpha/p85-alpha (P27986 whole entry): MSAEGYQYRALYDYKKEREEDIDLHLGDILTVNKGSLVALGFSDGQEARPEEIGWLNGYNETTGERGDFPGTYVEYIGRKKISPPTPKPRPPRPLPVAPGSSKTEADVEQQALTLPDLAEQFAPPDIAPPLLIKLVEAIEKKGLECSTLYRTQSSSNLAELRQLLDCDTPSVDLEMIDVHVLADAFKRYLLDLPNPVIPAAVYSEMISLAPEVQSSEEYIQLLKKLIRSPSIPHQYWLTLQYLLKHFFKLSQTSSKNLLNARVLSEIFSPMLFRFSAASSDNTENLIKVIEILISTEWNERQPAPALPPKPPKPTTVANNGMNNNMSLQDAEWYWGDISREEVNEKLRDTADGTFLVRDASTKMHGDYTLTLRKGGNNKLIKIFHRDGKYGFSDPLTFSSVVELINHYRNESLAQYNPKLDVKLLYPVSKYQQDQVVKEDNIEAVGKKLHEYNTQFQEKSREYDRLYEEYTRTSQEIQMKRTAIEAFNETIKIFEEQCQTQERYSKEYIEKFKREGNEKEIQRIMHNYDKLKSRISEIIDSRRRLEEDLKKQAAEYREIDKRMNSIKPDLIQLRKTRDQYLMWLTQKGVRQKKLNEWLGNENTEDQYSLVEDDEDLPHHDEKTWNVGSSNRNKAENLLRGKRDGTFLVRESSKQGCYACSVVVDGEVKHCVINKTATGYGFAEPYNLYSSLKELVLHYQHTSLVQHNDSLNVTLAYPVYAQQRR
Chain of PI3-kinase p110-alpha/p85-alpha (P42336 whole entry): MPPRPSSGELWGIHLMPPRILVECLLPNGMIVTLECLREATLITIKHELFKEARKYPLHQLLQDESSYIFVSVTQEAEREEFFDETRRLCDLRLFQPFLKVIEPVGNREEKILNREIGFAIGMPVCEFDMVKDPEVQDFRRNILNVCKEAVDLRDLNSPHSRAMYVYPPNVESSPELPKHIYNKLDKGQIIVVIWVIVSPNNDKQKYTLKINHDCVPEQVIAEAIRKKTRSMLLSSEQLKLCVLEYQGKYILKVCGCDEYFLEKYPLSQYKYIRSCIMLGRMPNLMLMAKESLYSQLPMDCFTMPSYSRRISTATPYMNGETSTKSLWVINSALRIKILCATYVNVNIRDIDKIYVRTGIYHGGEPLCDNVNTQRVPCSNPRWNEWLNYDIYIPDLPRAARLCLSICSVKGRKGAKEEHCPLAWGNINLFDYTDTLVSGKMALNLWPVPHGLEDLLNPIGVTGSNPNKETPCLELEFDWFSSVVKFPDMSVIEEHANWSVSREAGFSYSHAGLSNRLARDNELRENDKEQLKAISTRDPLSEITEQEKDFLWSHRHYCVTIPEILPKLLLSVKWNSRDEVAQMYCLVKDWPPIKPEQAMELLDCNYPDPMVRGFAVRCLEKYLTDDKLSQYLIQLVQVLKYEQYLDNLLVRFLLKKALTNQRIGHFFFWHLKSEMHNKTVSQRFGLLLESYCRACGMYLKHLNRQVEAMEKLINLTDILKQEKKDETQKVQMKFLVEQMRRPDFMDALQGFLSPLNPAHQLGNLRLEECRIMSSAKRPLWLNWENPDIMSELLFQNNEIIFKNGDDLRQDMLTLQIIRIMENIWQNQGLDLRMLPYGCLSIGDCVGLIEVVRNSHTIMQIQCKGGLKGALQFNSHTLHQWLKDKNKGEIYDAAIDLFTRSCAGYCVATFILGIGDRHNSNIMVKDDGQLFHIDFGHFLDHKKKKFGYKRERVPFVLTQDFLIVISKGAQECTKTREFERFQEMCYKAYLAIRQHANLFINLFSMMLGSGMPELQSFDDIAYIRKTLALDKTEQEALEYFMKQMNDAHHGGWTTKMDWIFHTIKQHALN

On to `CNC(=O)Nc1ccc(-c2nc(N3CCOCC3)c3ccccc3n2)cc1`, for which the solubility kinetic at 1.5 h in [1] is 192 µM (≈ 69.8 µg/mL). Further, the viability at 10 µM in the data set with MDA-MB-468 was 96%; with MCF7 [2], 34%; with MDA-MB-231 it was 180%. For the same compound, the viability at 48 h, 10 µM in [3] turned out to be 71%. Besides, the IC50 in data set [4] came to 186 nM. Besides, the half-life at 1 µM in data set [5] turned out to be 8 min. For the same compound, the inhibition result in data set [6] and in data set [7] was “Active” in each case.

As to `CS(=O)(=O)Nc1ccc(NC(=O)Nc2ccc(-c3nc(N4CCOCC4)c4ccccc4n3)cc2)cc1`, in data set [1], the solubility kinetic at 1.5 h came out at 6.9 µM (≈ 3.58 µg/mL). In addition, the values for the viability at 10 µM in the data set on MDA-MB-468, in the data set on MCF7 [2] and with MDA-MB-231 were 66%, 8% and 137%, respectively. Further, the viability at 48 h, 10 µM in [3] is 38%. Moreover, the IC50 in data set [4] is 6.2 nM. The compound further came in with a half-life at 1 µM in data set [5] of 60 min. The inhibition result in [6] and in data set [7] was “Active” throughout.

As to `O=C(Nc1ccc(-c2nc(N3CCOCC3)c3ccccc3n2)cc1)Nc1cncnc1`, the solubility kinetic at 1.5 h in data set [1] was 2.7 µM (≈ 1.15 µg/mL). Also, the viability at 10 µM came out at 56% with MDA-MB-468, 21% with MCF7 [2] and 138% with MDA-MB-231. In data set [3], the viability at 48 h, 10 µM turned out to be 88%. Further, the values for the IC50 (in data set [4]; in the data set with MCF7 [8]) were 114 nM and 1600 nM, respectively. This compound also yielded a half-life at 1 µM in data set [5] of 24.5 min.

For the compound `Oc1cccc(-c2nc(N3CCOCC3)c3oc4ncccc4c3n2)c1` [PI-103], the solubility kinetic at 1.5 h in data set [1] was found to be 3.4 µM (≈ 1.18 µg/mL). In addition, in [3], the viability at 48 h, 10 µM came to 42%. Further, the half-life at 1 µM in data set [5] amounted to 7.1 min.

Consider `O=C(O)c1cccc(-c2nc(N3CCOCC3)c3ccccc3n2)c1`, for which the inhibition result in [6] and in [7] was “Active” throughout.

For `O=S(=O)(Nc1ccccn1)c1ccc(Nc2nc(N3CCOCC3)c3ccccc3n2)cc1`, the inhibition entry in data set [6] and in data set [7] was “Active” each time.

Turning to `N=C(N)NS(=O)(=O)c1ccc(Nc2nc(N3CCOCC3)c3ccccc3n2)cc1`, the solubility kinetic at 1.5 h in data set [1] is 22.7 µM (≈ 9.7 µg/mL). In data set [4], the IC50 came out at 5900 nM. Moreover, the half-life at 1 µM in data set [5] was 44.9 min. Besides, the inhibition entry in [6] and in data set [7] was “Active” in each case.

Consider `O=S(=O)(Nc1ncccn1)c1ccc(Nc2nc(N3CCOCC3)c3ccccc3n2)cc1`, for which the inhibition entry in [6] and in [7] was “Active” throughout.

As for `CCOC(=O)c1ccc(Nc2nc(N3CCOCC3)c3ccccc3n2)cc1`, the inhibition result in data set [6] and in [7] was “Active” throughout.

As to `NS(=O)(=O)c1ccc(Nc2nc(N3CCOCC3)c3ccccc3n2)cc1`, the inhibition result in [6] and in [7] was “Active” throughout.

Regarding `Oc1ccc(-c2nc(N3CCOCC3)c3ccccc3n2)cn1`, the inhibition result in data set [6] and in data set [7] was “Active” in each case.

Turning to `CC(=O)c1ccc(Nc2nc(N3CCOCC3)c3ccccc3n2)cc1`, the inhibition entry in [6] and in data set [7] was “Active” in each case.

As for `N#Cc1cccc(-c2nc(N3CCOCC3)c3ccccc3n2)c1`, the inhibition result in data set [6] and in [7] was “Active” each time.

Take `CC(=O)c1ccc(NC(=O)Nc2ccc(-c3nc(N4CCOCC4)c4ccccc4n3)cc2)cc1`: the solubility kinetic at 1.5 h in [1] came out at 2 µM (≈ 0.935 µg/mL). The viability at 10 µM was determined as 42% with MDA-MB-468, 22% with MCF7 [2] and 74% in the data set on MDA-MB-231. For the same compound, the viability at 48 h, 10 µM in [3] is 20%. In addition, the IC50 in [4] came out at 16.6 nM. The half-life at 1 µM in [5] was over 60 min. Further, the inhibition result in data set [6] and in data set [7] was “Active” throughout.
